High-throughput results from PubChem.
A1 inh – inhibitors of the anti-apoptotic protein A1, read as caspase activation. MEF A1-2A-BIM cells, Caspase-Glo 3/7 luminescence, 3 h; percent of clofoctol response, vehicle zero. caspase activation, % (test concentration not listed). actives 0.066% (n = 330,000);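 active means over half of replicate activation scores above 10%, or exactly half above 10 with the replicate mean above 10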
MsrA inhibitor – inhibits bovine methionine sulfoxide reductase A; purified bovine MsrA, absorbance read-out; inhibition, % at 15.5 µM; actives 0.75% (n = 360,000); in the data active means inhibition above about 4.5%;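 further: 0% = vehicle wells with enzyme and 100% = reference inhibitor wells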
bovine MsrA act – activators of bovine methionine sulfoxide reductase A; actives 0.3% (n = 360,000); purified bovine MsrA, absorbance read-out; activation, % at 10.6 µM; in the data active means activation above about 7.5%;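 further: 0% = vehicle and 100% = reference activator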
procasp3 activ – procaspase-3 (human) activation | recombinant procaspase-3 D3A, Ac-DEVD-pNA absorbance 405 nm | activation, % at 8.5 µM | actives 0.11% (n = 330,000) | AID 463141 | P42574;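 active means activation above the mean of all tested compounds plus 3 SD, cut at about 21% in these data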;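 further: 0% = DMSO alone and 100% = DMSO wells spiked with extra 5 µM PC-3 D3A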
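Technique: 405 nm absorbance of p-nitroaniline, reads at 0 and 120 min; Test system: Procaspase-3 D3A mutant; Incubation: 1 h enzyme-compound preincubation, then 2 h substrate reaction, 25 °C; Repeats: singlicate, each compound tested once; Benchmarks: low control DMSO wells, high control DMSO plus 5 µM PC-3 D3A.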
procasp7 counter – counter-screen: procaspase-7 (human) activation. AID 463210. recombinant procaspase-7, Ac-DEVD-pNA absorbance 405 nm; D23A/D198A/D206A triple mutant, cannot self-cleave; scale: DMSO 0, 5 µM enzyme 100. P55210. activation, % at 8.5 µM. actives 0.093% (n = 330,000);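 active means percent activation above the screen-wide mean plus 3 SD, cut at about 25% in these data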
Target sequence (P55210 whole entry D23A/D198A/D206A): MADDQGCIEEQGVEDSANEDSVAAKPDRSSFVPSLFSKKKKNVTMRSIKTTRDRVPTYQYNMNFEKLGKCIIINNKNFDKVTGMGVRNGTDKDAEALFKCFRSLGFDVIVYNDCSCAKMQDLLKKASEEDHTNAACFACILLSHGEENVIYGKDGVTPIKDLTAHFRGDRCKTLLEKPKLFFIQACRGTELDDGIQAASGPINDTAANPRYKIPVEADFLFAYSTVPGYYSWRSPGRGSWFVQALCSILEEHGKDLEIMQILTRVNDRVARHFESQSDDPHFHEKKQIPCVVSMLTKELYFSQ
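Detection: p-Nitroaniline absorbance at 405 nm, read at 0 and 120 min; system: Uncleavable procaspase-7 mutant enzyme; evaluation: % activation from two-timepoint absorbance difference, scaled to controls; times: 1 h enzyme–compound preincubation and 2 h substrate reaction, both 25 °C; buffer or medium: Zinc-free HEPES pH 7.4 with 300 mM NaCl, 0.01% Triton X-100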
MsrA act confirm – bovine methionine sulfoxide reductase A activation confirmed. shares compounds with bovine MsrA act. purified bovine MsrA, absorbance read-out. activation, % at 10.6 µM. actives 12% (n = 1,000). AID 602270; in the data active means activation above about 4%;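 further: enzyme coupled to thioredoxin and thioredoxin reductase with NADPH; 0% = vehicle wells and 100% = reference activator wells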
Numbers without * were called inactive. Shown are actives, neighbours in structure and some others; about 1.2% of the full set was active somewhere.

COCc1cc(N2CCN(C(=O)OC(C)(C)C)C[C@H]2C)ccc1N1CC[C@H](O)C1 was read as MsrA inhibitor -1.
COc1cc(Cl)c(CNC[C@H]2O[C@@H](n3ccc(=O)[nH]c3=O)[C@H](O)[C@@H]2O)c(Cl)c1O was read as MsrA inhibitor 0, bovine MsrA act 10* and MsrA act confirm -1.
Screening Nc1nc(=S)ss1 returned MsrA inhibitor 1, bovine MsrA act 38* and MsrA act confirm 28*.
Cn1c(NCCN2CCCC2)nc2cc(-c3ccccc3)sc2c1=O was read as MsrA inhibitor 0 and bovine MsrA act 1.
Screening Cc1cccc(NC2=C/C(=N/S(=O)(=O)c3cccs3)c3ccccc3C2=O)c1 returned A1 inh 0, MsrA inhibitor -1, bovine MsrA act 0, procasp3 activ -5 and procasp7 counter 2.
For CN(C)Cc1c(C(C)(C)O)[nH]c2cc(F)ccc12 the results were MsrA inhibitor -1.
Screening COc1ccc(-n2c(=O)[nH]cc(C(=O)Nc3ccc4c(c3)OCO4)c2=O)cc1OC returned A1 inh 1, MsrA inhibitor -1, bovine MsrA act 12*, procasp3 activ -8, procasp7 counter 6 and MsrA act confirm 0.
`COCCCN=Cc1c(C)[nH]n(-c2ccc(Br)c(C)c2)c1=O` gave A1 inh -2, MsrA inhibitor 0, bovine MsrA act 9.3*, procasp3 activ -1, procasp7 counter -3 and MsrA act confirm -4.
COc1cccc(-c2cc3nc(NCCN4CCCC4)n(C)c(=O)c3s2)c1 was read as MsrA inhibitor 2, bovine MsrA act 12* and MsrA act confirm 1.
Screening Cc1ccc([C@H]2C[C@@H](n3cc(-c4ccc(F)cc4)nn3)[C@H](O)CN2C(=O)C2CCCCC2)cc1 returned MsrA inhibitor 0 and bovine MsrA act -1.
`CCN(CC)CCOCCn1c(C)ccc1C` gave MsrA inhibitor 0 and bovine MsrA act 0.
Screening CCc1noc(C)c1C(=O)N1CCN(S(=O)(=O)c2cccs2)CC1 returned A1 inh 0, MsrA inhibitor -1, bovine MsrA act 10.0*, procasp3 activ -3, procasp7 counter 3 and MsrA act confirm -1.
For NC(=S)N/N=C/c1cccc(/C=N/NC(N)=S)c1 the results were A1 inh 1, MsrA inhibitor 2, bovine MsrA act -1, procasp3 activ -8 and procasp7 counter -21.
Screening Cc1cc(=O)[nH]c(N/N=C/c2ccc(O)c(O)c2)n1 returned A1 inh 0, MsrA inhibitor 4, bovine MsrA act -6, procasp3 activ 0 and procasp7 counter -20.
O=C(Nc1c2c(nn1-c1ccc([N+](=O)[O-])cc1)CS(=O)(=O)C2)c1ccccc1F was read as A1 inh -1, MsrA inhibitor 1, bovine MsrA act 7.9*, procasp3 activ -5, procasp7 counter -3 and MsrA act confirm -1.
Screening Cc1nn(CC(=O)NCCCN2CCOCC2)c(C)c1[N+](=O)[O-] returned A1 inh 0, MsrA inhibitor 1, bovine MsrA act 14*, procasp3 activ 0, procasp7 counter -9 and MsrA act confirm 3.
For Cc1ccccc1C(=O)NNC(=S)NC(=O)COc1ccccc1 the results were A1 inh 0, MsrA inhibitor 0, bovine MsrA act 13*, procasp3 activ -19, procasp7 counter -27 and MsrA act confirm 0.
For O=C(c1cnccn1)N1CCCC(N2CCN(c3cccc(Cl)c3)CC2)C1 (configuration not stated) the results were A1 inh 0, MsrA inhibitor 0, bovine MsrA act -3, procasp3 activ 12 and procasp7 counter 13.
For COc1ccc(S(=O)(=O)NC(CC(=O)NCCc2ccc(OC)c(OC)c2)C(C)C)cc1 (configuration not stated) the results were A1 inh 0, MsrA inhibitor -1, bovine MsrA act 13*, procasp3 activ -5, procasp7 counter -1 and MsrA act confirm 0.
Screening O=C(N/N=C/c1cccs1)c1ccc2ccccc2c1 returned A1 inh 0, MsrA inhibitor 4, bovine MsrA act -5, procasp3 activ 8 and procasp7 counter -10.
